In ChEMBL document CHEMBL4007435, “A Rational Design of a Selective Inhibitor for Kv1.1 Channels Prevalent in Demyelinated Nerves That Improves Their Impaired Axonal Conduction” (J Med Chem, 2017):
The source made the active and inactive calls. The rule behind the calls is not given here.

Tests used:
[1] = biological target: T1, Potassium voltage-gated channel subfamily A member 1 (Homo sapiens, UniProt Q09470); assay: Inhibition of Kv1.1 (unknown origin)
[2] = biological target: Potassium voltage-gated channel subfamily A member 3 (Rattus norvegicus) (UniProt P15384); assay: Inhibition of recombinant rat Kv1.3 expressed in HEK293 cells at 10 uM at -90 mV holding potential by whole cell patch clamp Qpatch method relative to control; format: cell-based
How it was run: (§1)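 HEK-293 cells carrying Kv1 channels, either stably expressed (Kv1.1, 1.2, 1.3, 1.4, 1.6, tandem Kv1.1 or 1.2 homotetramers) or transiently transfected (concatemers). Currents were recorded by automated whole-cell clamp with 2-3 MΩ pin-holes. Bath solution (mM): 135 NaCl, 5 KCl, 2 CaCl2, 2 MgCl2, 5 Hepes, 10 sucrose, pH 7.4. Holding potential was −90 mV, with steps to +20 mV for 300 ms. The 10 mM stocks were made in extracellular solution and diluted before use. The readout was steady-state current averaged after 200 ms, and peak current for Kv1.4.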

[3] = biological target: Kv1.2 (Rattus norvegicus, UniProt P63142); assay: Inhibition of recombinant rat Kv1.2 expressed in HEK293 cells at 10 uM at -90 mV holding potential by whole cell patch clamp Qpatch method relative to control; format: cell-based; conditions: HEK293 cells expressing recombinant rat Kv1.2; how it was run: as §1
[4] = biological target: Kv1.6 (Rattus norvegicus, UniProt P17659); assay: Inhibition of recombinant rat Kv1.6 expressed in HEK293 cells at 10 uM at -90 mV holding potential by whole cell patch clamp Qpatch method relative to control; format: cell-based; conditions: HEK293 cells expressing recombinant rat Kv1.6; how it was run: as §1
[5] = biological target: Kv1.4 (Rattus norvegicus, UniProt P15385); assay: Inhibition of recombinant rat Kv1.4 expressed in HEK293 cells at 10 uM at -90 mV holding potential by whole cell patch clamp Qpatch method relative to control; format: cell-based; conditions: HEK293 cells expressing recombinant rat Kv1.4; how it was run: as §1
[6] = biological target: Potassium voltage-gated channel subfamily A member 1 (Rattus norvegicus) (UniProt P10499); assay: Inhibition of recombinant rat Kv1.1 expressed in HEK293 cells at 10 uM at -90 mV holding potential by whole cell patch clamp Qpatch method relative to control; format: cell-based; how it was run: as §1
[7] = tested on: HEK293; assay: Phototoxicity against HEK293 cells under UV irradiation; format: cell-based; conditions: human
[8] = biological target: Potassium voltage-gated channel subfamily A member 1 (Rattus norvegicus) (UniProt P10499); assay: Inhibition of recombinant rat Kv1.1 expressed in HEK293 cells assessed as shift of half maximal vale for activation at 10 uM at -90 mV holding potential by whole cell patch clamp Qpatch method; format: cell-based
[9] = biological target: T2, Potassium voltage-gated channel subfamily A member 1/2 (Kv1.1/Kv1.2) (Rattus norvegicus) (UniProt P10499+P63142); assay: Inhibition of recombinant rat Kv1.1/1.1/1.2/1.2 expressed in HEK293 cells at 10 uM at -90 mV holding potential by whole cell patch clamp Qpatch method relative to control; format: cell-based; how it was run: as §1
[10] = Neurotoxicity in C57BL/6J mouse corpus callosum assessed as effect on amplitude of unmyelinated axon N2 wave at 1 uM relative to baseline; format: toxicity, tissue-based; conditions: ex_vivo
How it was run: (§2)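 Male C57BL/6J mice (16 weeks old) kept on normal diet for 8 weeks (n = 5). Coronal slices (400 µm) containing hippocampus. CC stimulated monopolarly at 0.033 Hz (100 µs); field cAPs recorded on contralateral CC at 40–50% maximum response. After 10 min of stable baseline, compound applied at 1 or 10 µM from 10 mM aCSF stock. Mean ± SEM; n = animals.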

[11] = biological target: T3, Potassium voltage-gated channel subfamily A member 1/2 (Kv1.1/Kv1.2) (Rattus norvegicus, UniProt P10499+P63142); assay: Inhibition of recombinant rat Kv(1.1)2/Kv(1.2)2 expressed in HEK293 cells at -90 mV holding potential by whole cell patch clamp Qpatch method; format: cell-based; how it was run: as §1
[12] = biological target: T4, Potassium voltage-gated channel subfamily A member 1 (Rattus norvegicus, UniProt P10499); assay: Inhibition of recombinant rat Kv1.1 expressed in HEK293 cells at -90 mV holding potential by whole cell patch clamp Qpatch method; format: cell-based; how it was run: as §1
[13] = biological target: T4, Potassium voltage-gated channel subfamily A member 1; assay: Inhibition of recombinant rat Kv(1.1)4 expressed in HEK293 cells at -90 mV holding potential by whole cell patch clamp Qpatch method; format: cell-based; how it was run: as §1
[14] = biological target: T2, Potassium voltage-gated channel subfamily A member 1/2 (Kv1.1/Kv1.2) (Rattus norvegicus); assay: Inhibition of recombinant rat Kv(1.1)2/Kv(1.2)2 expressed in HEK293 cells assessed as time constant for activation of Kv1.1 channel current at 10 uM at -90 mV holding potential by whole cell patch clamp Qpatch method (reference value: 2.8 +/- 0.4 ms); format: cell-based
[15] = biological target: Potassium voltage-gated channel subfamily A member 2 (Rattus norvegicus, UniProt P63142); assay: Inhibition of recombinant rat Kv1.2(4) expressed in HEK293 cells at -90 mV holding potential by whole cell patch clamp Qpatch method; format: cell-based; how it was run: as §1
[16] = Neurotoxicity in C57BL/6J mouse corpus callosum assessed as effect on amplitude of unmyelinated axon N2 wave at 10 uM relative to baseline; format: toxicity, tissue-based; conditions: ex_vivo; how it was run: as §2
[17] = biological target: T3, Potassium voltage-gated channel subfamily A member 1/2 (Kv1.1/Kv1.2); assay: Inhibition of recombinant rat Kv1.1/Kv(1.2)3 expressed in HEK293 cells at -90 mV holding potential by whole cell patch clamp Qpatch method; format: cell-based; how it was run: as §1
[18] = biological target: T2, Potassium voltage-gated channel subfamily A member 1/2 (Kv1.1/Kv1.2) (Rattus norvegicus); assay: Inhibition of recombinant rat Kv(1.1)3/Kv1.2 expressed in HEK293 cells assessed as time constant for activation of Kv1.1 channel current at 10 uM at -90 mV holding potential by whole cell patch clamp Qpatch method (reference value: 3.1 +/- 0.2 ms); format: cell-based
[19] = (§3) Neuroprotective activity against cuprizone-induced demyelination in C57BL/6J mouse corpus callosum assessed as improvement in neuronal conduction by measuring increase in amplitude of unmyelinated axon N2 wave at 10 uM relative to baseline; format: functional
How it was run: as §2, with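 “fed chow with 0.2% cuprizone” for “kept on normal diet”, “7).” for “5).”, “µs); extracellular” for “µs);”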

[20] = biological target: T3, Potassium voltage-gated channel subfamily A member 1/2 (Kv1.1/Kv1.2); assay: Inhibition of recombinant rat Kv(1.1)3/Kv1.2 expressed in HEK293 cells at -90 mV holding potential by whole cell patch clamp Qpatch method; format: cell-based; how it was run: as §1
[21] = biological target: T1, Potassium voltage-gated channel subfamily A member 1; assay: Inhibition of Kv1.1 (unknown origin) expressed in HEK293 cells by whole cell patch clamp Qpatch method; format: cell-based; how it was run: as §1
[22] = biological target: Potassium voltage-gated channel subfamily A member 1 (Rattus norvegicus) (UniProt P10499); assay: Inhibition of recombinant rat Kv1.1 expressed in HEK293 cells assessed as time constant for activation of Kv1.1 channel current at 10 uM at -90 mV holding potential by whole cell patch clamp Qpatch method (reference value: 1.9 +/- 0.15 ms); format: cell-based
[23] = (§4) Neuroprotective activity against cuprizone-induced demyelination in C57BL/6J mouse corpus callosum assessed as improvement in neuronal conduction by measuring increase in amplitude of unmyelinated axon N2 wave at 1 uM relative to baseline; format: functional
How it was run: as §2, with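 “fed chow with 0.2% cuprizone” for “kept on normal diet”, “7).” for “5).”, “µs); extracellular” for “µs);”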

[24] = biological target: T2, Potassium voltage-gated channel subfamily A member 1/2 (Kv1.1/Kv1.2) (Rattus norvegicus); assay: Inhibition of recombinant rat Kv1.2/1.1/1.2/1.1 expressed in HEK293 cells at 10 uM at -90 mV holding potential by whole cell patch clamp Qpatch method relative to control; format: cell-based; how it was run: as §1
[25] = biological target: T2, Potassium voltage-gated channel subfamily A member 1/2 (Kv1.1/Kv1.2) (Rattus norvegicus); assay: Inhibition of recombinant rat Kv1.2/1.2/1.1/1.1 expressed in HEK293 cells at 10 uM at -90 mV holding potential by whole cell patch clamp Qpatch method relative to control; format: cell-based; how it was run: as §1
[26] = Partition coefficient, logP of the compound; format: physicochemical; conditions: octanol/water
[27] = biological target: Potassium voltage-gated channel subfamily A member 1 (Rattus norvegicus) (UniProt P10499); assay: Inhibition of recombinant rat Kv1.1 concatamer expressed in HEK293 cells assessed as time constant for activation of Kv1.1 channel current at -90 mV holding potential by whole cell patch clamp Qpatch method (reference value: 2.2 +/- 0.1 ms); format: cell-based
[28] = species on record: Mus musculus; assay: as §3; format: functional
How it was run: as §2, with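 “fed chow with 0.2% cuprizone” for “kept on normal diet”, “7).” for “5).”, “µs); extracellular” for “µs);”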

[29] = species on record: Mus musculus; assay: as §4; format: functional
How it was run: as §2, with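 “fed chow with 0.2% cuprizone” for “kept on normal diet”, “7).” for “5).”, “µs); extracellular” for “µs);”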

Chain of Kv1.6 (P17659 whole entry): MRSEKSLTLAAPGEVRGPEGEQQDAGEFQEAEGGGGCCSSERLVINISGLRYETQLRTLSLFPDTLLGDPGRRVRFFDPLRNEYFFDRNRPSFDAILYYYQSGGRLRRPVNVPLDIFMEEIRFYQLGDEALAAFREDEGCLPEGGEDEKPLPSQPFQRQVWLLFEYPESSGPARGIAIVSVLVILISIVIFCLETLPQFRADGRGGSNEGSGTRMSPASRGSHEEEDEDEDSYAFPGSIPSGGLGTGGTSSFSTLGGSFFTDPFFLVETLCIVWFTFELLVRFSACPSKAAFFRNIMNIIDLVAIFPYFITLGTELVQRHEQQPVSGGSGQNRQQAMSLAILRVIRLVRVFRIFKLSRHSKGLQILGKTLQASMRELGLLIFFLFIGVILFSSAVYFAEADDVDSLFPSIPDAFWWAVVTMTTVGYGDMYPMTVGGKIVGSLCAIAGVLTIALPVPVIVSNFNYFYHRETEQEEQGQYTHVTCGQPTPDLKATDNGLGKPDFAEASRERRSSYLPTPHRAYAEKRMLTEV
T1 sequence (Q09470 whole entry): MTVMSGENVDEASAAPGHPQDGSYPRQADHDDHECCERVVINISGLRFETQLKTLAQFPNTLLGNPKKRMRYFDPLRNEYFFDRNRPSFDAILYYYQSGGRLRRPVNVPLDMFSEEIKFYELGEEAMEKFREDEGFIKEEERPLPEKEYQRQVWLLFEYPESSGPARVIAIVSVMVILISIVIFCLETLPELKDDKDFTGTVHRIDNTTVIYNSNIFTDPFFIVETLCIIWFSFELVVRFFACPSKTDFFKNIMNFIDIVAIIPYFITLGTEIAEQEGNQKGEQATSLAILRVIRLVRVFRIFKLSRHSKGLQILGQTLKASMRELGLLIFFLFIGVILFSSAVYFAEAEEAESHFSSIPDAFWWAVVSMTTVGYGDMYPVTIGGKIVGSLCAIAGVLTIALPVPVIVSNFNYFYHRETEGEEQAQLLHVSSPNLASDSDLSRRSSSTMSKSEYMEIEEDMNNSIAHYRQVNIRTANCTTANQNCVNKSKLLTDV
Chain of Potassium voltage-gated channel subfamily A member 3 (Rattus norvegicus) (P15384 whole entry): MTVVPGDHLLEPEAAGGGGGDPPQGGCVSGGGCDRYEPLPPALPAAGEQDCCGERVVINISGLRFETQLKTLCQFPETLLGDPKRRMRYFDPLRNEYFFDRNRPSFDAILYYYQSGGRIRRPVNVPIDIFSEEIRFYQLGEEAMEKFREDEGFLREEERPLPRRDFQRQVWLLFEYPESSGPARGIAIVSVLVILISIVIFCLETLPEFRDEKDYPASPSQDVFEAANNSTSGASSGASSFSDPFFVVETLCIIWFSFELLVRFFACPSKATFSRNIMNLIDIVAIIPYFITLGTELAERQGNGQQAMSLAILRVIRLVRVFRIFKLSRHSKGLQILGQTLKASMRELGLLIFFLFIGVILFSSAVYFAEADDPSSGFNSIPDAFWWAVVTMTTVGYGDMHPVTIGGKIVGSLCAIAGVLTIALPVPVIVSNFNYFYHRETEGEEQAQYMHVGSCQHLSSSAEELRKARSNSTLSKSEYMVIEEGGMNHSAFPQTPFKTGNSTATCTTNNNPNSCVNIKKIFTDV
Chain of Kv1.4 (P15385 whole entry): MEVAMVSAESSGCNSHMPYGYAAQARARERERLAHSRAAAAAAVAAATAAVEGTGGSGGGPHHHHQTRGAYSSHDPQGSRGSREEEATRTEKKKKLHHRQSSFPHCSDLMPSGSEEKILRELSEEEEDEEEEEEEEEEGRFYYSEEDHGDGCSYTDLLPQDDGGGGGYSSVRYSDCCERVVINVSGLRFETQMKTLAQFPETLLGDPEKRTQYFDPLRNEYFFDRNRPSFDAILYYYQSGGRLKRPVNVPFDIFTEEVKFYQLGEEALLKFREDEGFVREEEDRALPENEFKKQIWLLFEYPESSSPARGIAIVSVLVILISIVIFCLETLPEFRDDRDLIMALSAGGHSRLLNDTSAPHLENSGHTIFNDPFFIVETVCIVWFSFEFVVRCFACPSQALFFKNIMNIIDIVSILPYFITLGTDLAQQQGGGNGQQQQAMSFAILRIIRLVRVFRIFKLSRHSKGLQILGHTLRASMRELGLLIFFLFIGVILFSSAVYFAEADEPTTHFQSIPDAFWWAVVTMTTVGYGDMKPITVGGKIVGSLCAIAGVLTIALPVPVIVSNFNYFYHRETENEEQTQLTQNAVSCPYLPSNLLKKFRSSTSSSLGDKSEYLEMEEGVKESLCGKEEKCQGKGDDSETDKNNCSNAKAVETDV
Chain of Potassium voltage-gated channel subfamily A member 1 (Rattus norvegicus) (P10499 whole entry): as the sequence (Q09470 whole entry) above, with V9A, V202I, N213T, M449I, V471A, A476G, T480A, A481T, N482D counted along it
T2 sequence (P10499 whole entry, looked up): as the sequence (Q09470 whole entry) above, with V9A, V202I, N213T, M449I, V471A, A476G, T480A, A481T, N482D counted along it
T2 sequence (P63142 whole entry, looked up): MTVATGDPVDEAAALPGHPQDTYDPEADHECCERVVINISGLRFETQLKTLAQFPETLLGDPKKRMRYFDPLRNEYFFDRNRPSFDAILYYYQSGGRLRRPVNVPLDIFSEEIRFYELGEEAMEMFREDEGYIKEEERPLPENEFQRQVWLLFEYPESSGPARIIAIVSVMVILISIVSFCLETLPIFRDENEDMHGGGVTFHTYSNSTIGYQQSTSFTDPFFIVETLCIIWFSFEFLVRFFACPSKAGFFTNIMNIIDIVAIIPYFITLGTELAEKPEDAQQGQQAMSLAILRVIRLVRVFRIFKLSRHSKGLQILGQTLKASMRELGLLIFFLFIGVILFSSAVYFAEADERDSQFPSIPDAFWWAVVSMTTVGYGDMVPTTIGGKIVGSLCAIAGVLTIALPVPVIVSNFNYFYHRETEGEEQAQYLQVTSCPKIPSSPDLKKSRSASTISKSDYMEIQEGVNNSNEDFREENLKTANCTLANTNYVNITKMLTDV
T4 sequence (P10499 whole entry): as the sequence (Q09470 whole entry) above, with V9A, V202I, N213T, M449I, V471A, A476G, T480A, A481T, N482D counted along it
Chain of Kv1.2 (P63142 whole entry): as the sequence (P63142 whole entry, looked up) above
Chain of Potassium voltage-gated channel subfamily A member 2 (P63142 whole entry): as the sequence (P63142 whole entry, looked up) above

Compound: COc1cc(CNC(=O)CCCC/C=C/C(C)C)ccc1O [CAPSAICIN]
- IC50 [1]: 29 µM

Compound: COC(=O)C1=C(C)NC(C)=C(C(=O)OC)C1c1ccccc1[N+](=O)[O-] [NIFEDIPINE]
- IC50 [1]: 96 µM

Compound: Cc1ccc(C(c2ccc(C)cc2)(c2ccc(C(=O)NCCCN)[nH]2)c2ccc(C(=O)NCCCN)[nH]2)cc1.Cl.Cl
- inhibition [2]: 32%
- inhibition at 10 µM [3]: 6%
- inhibition at 10 µM [4]: 5%
- inhibition at 10 µM [5]: 16%
- inhibition [6]: 35%
- Activity [7]: Non-Toxic

Compound: CC[N+](CC)(CC)CC [TETRYLAMMONIUM]
- IC50 [1]: 30 µM

Compound: Cc1ccc(C(c2ccc(C)cc2)(c2ccc(C(=O)NCCN)[nH]2)c2ccc(C(=O)NCCN)[nH]2)cc1.Cl.Cl
- V1/2 [8]: 40 mV
- inhibition [9]: 13%
- Activity [10]: 100.9%
- IC50 [11]: 57 µM
- inhibition [2]: 15%
- IC50 [12]: 16 µM
- IC50 [13]: 14 µM
- TIME [14]: 5e-06 h
- IC50 [15]: > 100 µM
- Activity [16]: 102.6%
- IC50 [17]: > 100 µM
- TIME [18]: 3.89e-06 h
- inhibition at 10 µM [3]: 1%
- Activity [19]: 127.8%
- inhibition at 10 µM [4]: 1%
- inhibition at 10 µM [5]: 5%
- IC50 [20]: 54 µM
- IC50 [21]: 16 µM
- TIME [22]: 5.64e-06 h
- Activity [23]: 108.2%
- inhibition [24]: 15%
- inhibition [6]: 40%
- inhibition [25]: 15%
- logP [26]: -1.05
- TIME [27]: 5.42e-06 h
- Activity [7]: Non-Toxic

Compound: CC(C)(C)OC(=O)NCCNC(=O)c1ccc(-c2c3nc(c(-c4ccc(C(=O)NCCNC(=O)OC(C)(C)C)cc4)c4ccc([nH]4)c(-c4ccc(C(=O)NCCNC(=O)OC(C)(C)C)cc4)c4nc(c(-c5ccc(C(=O)NCCNC(=O)OC(C)(C)C)cc5)c5ccc2[nH]5)C=C4)C=C3)cc1
- IC50 [12]: 13 µM

Compound: O=C(NCC1CCCCN1)c1cc(OCC(F)(F)F)ccc1OCC(F)(F)F (stereo not drawn) [FLECAINIDE]
- IC50 [1]: 209 µM

Compound: Cc1ccc(C(c2ccc(C)cc2)(c2ccc(C(=O)NCCCCN)[nH]2)c2ccc(C(=O)NCCCCN)[nH]2)cc1.Cl.Cl
- inhibition [2]: 8%
- inhibition at 10 µM [3]: 3%
- inhibition at 10 µM [4]: 4%
- inhibition at 10 µM [5]: 3%
- inhibition [6]: 8%
- Activity [7]: Non-Toxic

Compound: COc1ccc([C@@H]2Sc3ccccc3N(CCN(C)C)C(=O)[C@@H]2OC(C)=O)cc1 [DILTIAZEM]
- IC50 [1]: 144 µM

Compound: Nc1ccncc1 [DALFAMPRIDINE]
- Activity [10]: 105.3%
- Activity [16]: 105.7%
- Activity [28]: inactive
- Activity [29]: inactive
